Experimental data from ChEMBL document CHEMBL4715736, “Identification of anticancer agents based on the thieno[2,3-b]pyridine and 1H-pyrazole molecular scaffolds” (2016).

Columns and labels:
Format in all cases: functional
SF-539 [1] = test: Growth inhibition of human SF-539 cells assessed as cell growth at 1 uM incubated for 48 hrs by sulforhodamine B assay relative to control; conditions: read-out: Activity
LOX IMVI = test: Growth inhibition of human LOX IMVI cells incubated for 48 hrs by sulforhodamine B assay
How it was run: (§1)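 NCI60 panel at the NCI Developmental Therapeutics Program. Only compounds active in the 10 µM screen went to dose-response testing. GI50, the concentration giving 50% of maximal inhibition of proliferation, and TGI, the concentration giving total growth inhibition, were derived from the dose-response curves.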

SF-295 [2] = test: Growth inhibition of human SF-295 cells assessed as cell growth at 100 uM incubated for 48 hrs by sulforhodamine B assay relative to control; conditions: read-out: Activity
SK-MEL-2 = test: Growth inhibition of human SK-MEL-2 cells incubated for 48 hrs by sulforhodamine B assay
How it was run: (§2)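 NCI DTP 60-line human tumour panel. Dose-response curves were run only for ligands active in the initial 10 µM screen. GI50 (concentration giving 50% of maximal inhibition of proliferation) and TGI (concentration giving total growth inhibition) were derived from these curves.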

HOP-62 = test: Growth inhibition of human HOP-62 cells assessed as cell growth at 0.01 uM incubated for 48 hrs by sulforhodamine B assay relative to control; conditions: read-out: Activity
HCT-15 = test: Growth inhibition of human HCT-15 cells assessed as cell growth at 0.1 uM incubated for 48 hrs by sulforhodamine B assay relative to control; conditions: read-out: Activity
SN12C [3] = test: Growth inhibition of human SN12C cells incubated for 48 hrs by sulforhodamine B assay; how it was run: as §2
Hs-578T = test: Growth inhibition of human Hs-578T cells assessed as cell growth at 1 uM incubated for 48 hrs by sulforhodamine B assay relative to control; conditions: read-out: Activity
NCI-H322M = test: Growth inhibition of human NCI-H322M cells assessed as cell growth at 100 uM incubated for 48 hrs by sulforhodamine B assay relative to control; conditions: read-out: Activity
SF-295 [4] = test: Growth inhibition of human SF-295 cells incubated for 48 hrs by sulforhodamine B assay; how it was run: as §2
SF-539 [5] = test: Growth inhibition of human SF-539 cells assessed as cell growth at 0.01 uM incubated for 48 hrs by sulforhodamine B assay relative to control; conditions: read-out: Activity
SW-620 = test: Growth inhibition of human SW-620 cells assessed as cell growth at 0.01 uM incubated for 48 hrs by sulforhodamine B assay relative to control; conditions: read-out: Activity
MDA-MB-231 = test: Growth inhibition of human MDA-MB-231 cells assessed as cell growth at 0.1 uM incubated for 48 hrs by sulforhodamine B assay relative to control; conditions: read-out: Activity
RXF 393 = test: Growth inhibition of human RXF 393 cells assessed as cell growth at 0.1 uM incubated for 48 hrs by sulforhodamine B assay relative to control; conditions: read-out: Activity
MCF7 = test: Growth inhibition of human MCF7 cells assessed as cell growth at 0.1 uM incubated for 48 hrs by sulforhodamine B assay relative to control; conditions: read-out: Activity
UACC-62 = test: Growth inhibition of human UACC-62 cells assessed as cell growth at 100 uM incubated for 48 hrs by sulforhodamine B assay relative to control; conditions: read-out: Activity
PC-3 = test: Growth inhibition of human PC-3 cells assessed as cell growth at 1 uM incubated for 48 hrs by sulforhodamine B assay relative to control; conditions: read-out: Activity
RPMI-8226 = test: Growth inhibition of human RPMI-8226 cells assessed as cell growth at 0.01 uM incubated for 48 hrs by sulforhodamine B assay relative to control; conditions: read-out: Activity
BT-549 = test: Growth inhibition of human BT-549 cells assessed as cell growth at 100 uM incubated for 48 hrs by sulforhodamine B assay relative to control; conditions: read-out: Activity
SF-268 = test: Growth inhibition of human SF-268 cells assessed as cell growth at 100 uM incubated for 48 hrs by sulforhodamine B assay relative to control; conditions: read-out: Activity
SF-539 [6] = test: Growth inhibition of human SF-539 cells assessed as cell growth at 100 uM incubated for 48 hrs by sulforhodamine B assay relative to control; conditions: read-out: Activity
NCI-H460 = test: Growth inhibition of human NCI-H460 cells assessed as cell growth at 1 uM incubated for 48 hrs by sulforhodamine B assay relative to control; conditions: read-out: Activity
ACHN = test: Growth inhibition of human ACHN cells assessed as cell growth at 0.1 uM incubated for 48 hrs by sulforhodamine B assay relative to control; conditions: read-out: Activity
SR = test: Growth inhibition of human SR cells assessed as cell growth at 100 uM incubated for 48 hrs by sulforhodamine B assay relative to control; conditions: read-out: Activity
MDA-MB-435 = test: Growth inhibition of human MDA-MB-435 cells assessed as cell growth at 0.1 uM incubated for 48 hrs by sulforhodamine B assay relative to control; conditions: read-out: Activity
A498 [7] = test: Growth inhibition of human A498 cells assessed as cell growth at 0.01 uM incubated for 48 hrs by sulforhodamine B assay relative to control; conditions: read-out: Activity
How it was run: (§3)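 NCI Developmental Therapeutics Program NCI60 panel. Compounds that were active in the 10 µM one-dose screen went on to dose–response testing. Growth at each concentration is expressed relative to untreated control (100%). GI50 (concentration giving 50% of maximal inhibition of proliferation) and TGI (concentration giving total growth inhibition) were derived from the curves.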

SNB-75 = test: Growth inhibition of human SNB-75 cells assessed as cell growth at 1 uM incubated for 48 hrs by sulforhodamine B assay relative to control; conditions: read-out: Activity
COLO 205 = test: Growth inhibition of human COLO 205 cells incubated for 48 hrs by sulforhodamine B assay; how it was run: as §3
A498 [8] = test: Growth inhibition of human A498 cells assessed as cell growth at 1 uM incubated for 48 hrs by sulforhodamine B assay relative to control; conditions: read-out: Activity; how it was run: as §3
HT-29 = test: Growth inhibition of human HT-29 cells incubated for 48 hrs by sulforhodamine B assay; how it was run: as §1
NCI-H23 = test: Growth inhibition of human NCI-H23 cells incubated for 48 hrs by sulforhodamine B assay; how it was run: as §1
SN12C [9] = test: Growth inhibition of human SN12C cells assessed as cell growth at 100 uM incubated for 48 hrs by sulforhodamine B assay relative to control; conditions: read-out: Activity
NCI/ADR-RES = test: Growth inhibition of human NCI/ADR-RES cells assessed as cell growth at 1 uM incubated for 48 hrs by sulforhodamine B assay relative to control; conditions: read-out: Activity
SNB-19 = test: Growth inhibition of human SNB-19 cells assessed as cell growth at 1 uM incubated for 48 hrs by sulforhodamine B assay relative to control; conditions: read-out: Activity
KM12 = test: Growth inhibition of human KM12 cells assessed as cell growth at 0.01 uM incubated for 48 hrs by sulforhodamine B assay relative to control; conditions: read-out: Activity

## Cc1cc(C)c(NC(=O)c2sc3nc4c(cc3c2N)CN(Cc2ccccc2)CC4)c(C)c1
SF-539 [1]
  growth at 1 µM: 88%
LOX IMVI
  GI50: 5.01 µM
  LC50: 50.9 µM
  TGI: 18.1 µM
SF-295 [2]
  growth at 100 µM: -2%
SK-MEL-2
  GI50: 5.59 µM
  LC50: > 100 µM
  TGI: > 100 µM
HOP-62
  growth at 0.01 µM: 83%
HCT-15
  growth at 0.1 µM: 93%
SN12C [3]
  GI50: 5.6 µM
  TGI: > 100 µM
SN12C [3]; read-out: LC50 (the source's name)
  CC50: > 100 µM
Hs-578T
  growth at 1 µM: 76%
NCI-H322M
  growth at 100 µM: 39%
SF-295 [4]
  GI50: 1890 nM
  LC50 (concentration killing 50% of cells): > 100 µM
  TGI: 64.7 µM
SF-539 [5]
  growth at 0.01 µM: 91%
SW-620
  growth at 0.01 µM: 95%
MDA-MB-231
  growth at 0.1 µM: 101%
RXF 393
  growth at 0.1 µM: 89%
MCF7
  growth at 0.1 µM: 91%
UACC-62
  growth at 100 µM: -22%
PC-3
  growth at 1 µM: 75%
RPMI-8226
  growth at 0.01 µM: 101%
BT-549
  growth at 100 µM: -9%
SF-268
  growth at 100 µM: -10%
SF-539 [6]
  growth at 100 µM: -45%
NCI-H460
  growth at 1 µM: 96%
ACHN
  growth at 0.1 µM: 100%
SR
  growth at 100 µM: -16%
MDA-MB-435
  growth at 0.1 µM: 96%
A498 [7]
  growth at 0.01 µM: 87%
SNB-75
  growth at 1 µM: 79%
COLO 205
  GI50: 2980 nM
  LC50 (concentration killing 50% of cells): 68.8 µM
  TGI: 10.1 µM
A498 [8]
  growth at 1 µM: 58%
HT-29
  GI50: 2880 nM
  LC50: > 100 µM
  TGI: 13.2 µM
NCI-H23
  GI50: 4.51 µM
  LC50 (50% lethal concentration): > 100 µM
  TGI: > 100 µM
SN12C [9]
  growth at 100 µM: 12%
NCI/ADR-RES
  growth at 1 µM: 69%
SNB-19
  growth at 1 µM: 87%
KM12
  growth at 0.01 µM: 98%
